Laboratory results as given in ChEMBL document CHEMBL1821703, “Anthraquinone derivatives induce G2/M cell cycle arrest and apoptosis in NTUB1 cells” (Bioorg Med Chem, 2011).
The source made the active and inactive calls. The rule behind the calls is not given here.

Experiments:
[1] = tested on: PC-3; assay: Cytotoxicity against human PC3 cells after 72 hrs by MTT assay; format: functional; details: PC-3, 72 h, read-out: ED50 (the source's name)
Outline: (§1)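 Cells seeded at 1000/well (NTUB1, PC3) or 5000/well (SV-HUC1), incubated overnight at 37 °C, then exposed to graded concentrations for 72 h. Compounds were made up in DMSO and diluted in medium to 0.1% DMSO. MTT (2 mg/mL in PBS) added for 3 h, formazan dissolved in DMSO, absorbance read at 540 nm. Viability expressed as % of control; IC50 by median-effect analysis.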

[2] = Cytotoxicity against human NTUB1 cells after 72 hrs by MTT assay; format: functional; details: NTUB1, 72 h, read-out: ED50 (the source's name); outline: as §1
[3] = tested on: NTUB1; assay: Induction of ROS production in human NTUB1 cells using H2DCFDA staining after 24 hrs by flow cytometry analysis; format: functional, cell-based
Outline: (§2)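 NTUB1 cells treated 24 h with compounds, 20 µM cisplatin or 1 mM NAC. 10 µM H₂DCFDA added 30 min before harvest. Cells trypsinized, washed with PBS, and DCF green fluorescence read at once by FACScan flow cytometry through a 525-nm band-pass filter. Increase expressed with control set at 0%; three independent experiments.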

[4] = Cytotoxicity against human NTUB1 cells at >50 uM after 72 hrs by MTT assay; format: functional; outline: as §1
[5] = tested on: PC-3; assay: Cytotoxicity against human PC3 cells at >50 uM after 72 hrs by MTT assay; format: functional; outline: as §1
[6] = tested on: PC-3; assay: Cytotoxicity against human PC3 cells at >30 uM after 72 hrs by MTT assay; format: functional; outline: as §1
[7] = tested on: NTUB1; assay: Induction of ROS production in human NTUB1 cells using H2DCFDA staining at 20 uM after 24 hrs by flow cytometry analysis in presence of 1 mM of NAC; format: functional, cell-based
[8] = tested on: NTUB1; assay: Induction of morphological changes in human NTUB1 cells assessed as increase of tetraploid DNA level using DAPI staining at 20 uM after 24 hrs by immunofluorescence microscopic analysis; format: functional, cell-based
Outline: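 3 × 10⁵ NTUB1 cells per 6-cm dish treated 24 h. Fixed in 2% formaldehyde/PBS for 20 min, then cold methanol (−20 °C) for 3 min. Stained with DAPI 1 h at room temperature in the dark and examined by fluorescence microscopy.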

[9] = tested on: NTUB1; assay: Induction of up-regulation cyclin B1 expression in human NTUB1 cells at 20 uM after 24 hrs by Western blot analysis; format: functional, cell-based
Outline: (§3)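 NTUB1 cells exposed 24 h, trypsinized, and resuspended in PBS. Lysed by boiling twice for 10 min in 2× sample buffer, separated by SDS–PAGE, and semi-dry blotted to nitrocellulose. Membranes blocked in 5% skimmed milk in TBST, probed with primary antibodies overnight at 4 °C, then secondary antibody 1 h at room temperature. ECL chemiluminescence detection; GAPDH as internal control.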

[10] = tested on: NTUB1; assay: Induction of up-regulation p21 expression in human NTUB1 cells at 20 uM after 24 hrs by Western blot analysis; format: functional, cell-based; outline: as §3
[11] = tested on: NTUB1; assay: Induction of down-regulation cyclin B1 expression in human NTUB1 cells at 10 uM after 24 hrs by Western blot analysis; format: functional, cell-based; outline: as §3
[12] = tested on: NTUB1; assay: Induction of up-regulation p21 expression in human NTUB1 cells at 10 uM after 24 hrs by Western blot analysis; format: functional, cell-based; outline: as §3
[13] = tested on: NTUB1; assay: Increase of p53 protein expression in human NTUB1 cells at 10 to 20 uM after 24 hrs by Western blot analysis; format: functional, cell-based; outline: as §3
[14] = Decrease of Bax protein expression in human NTUB1 cells at 10 to 20 uM after 24 hrs by Western blot analysis; format: functional, cell-based; outline: as §3
[15] = Cytotoxicity against human SV-HUC1 cells at 3 to 10 uM after 72 hrs by MTT assay; format: cell-based; details: sv-huc1, 72 h; outline: as §1
[16] = Cell cycle arrest in human NTUB1 cells assessed as accumulation at sub-G1 phase at 10 uM after 24 hrs using propidium iodide staining by flow cytometry analysis (reference value: 1.96%); format: functional, cell-based
Outline: (§4)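 3 × 10⁵ NTUB1 cells per 6-cm dish, treated 24 h (medium-only control). Cells then stained with 50 µg/mL propidium iodide plus 50 µg/mL RNase A in PBS, 30 min at room temperature. DNA content read by FACScan flow cytometry; sub-G1 content taken as apoptosis. Values are mean ± SD of four independent experiments.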

[17] = Cell cycle arrest in human NTUB1 cells assessed as accumulation at G1 phase at 10 uM after 24 hrs using propidium iodide staining by flow cytometry analysis (reference value: 56.06%); format: functional, cell-based; outline: as §4
[18] = Cell cycle arrest in human NTUB1 cells assessed as accumulation at S phase at 10 uM after 24 hrs using propidium iodide staining by flow cytometry analysis (reference value: 22.61%); format: functional, cell-based; outline: as §4
[19] = Cell cycle arrest in human NTUB1 cells assessed as accumulation at G2/M phase at 10 uM after 24 hrs using propidium iodide staining by flow cytometry analysis (reference value: 18.61%); format: functional, cell-based; outline: as §4
[20] = Cell cycle arrest in human NTUB1 cells assessed as accumulation at sub-G1 phase at 20 uM after 24 hrs using propidium iodide staining by flow cytometry analysis (reference value: 1.96%); format: functional, cell-based; outline: as §4
[21] = Cell cycle arrest in human NTUB1 cells assessed as accumulation at G1 phase at 20 uM after 24 hrs using propidium iodide staining by flow cytometry analysis (reference value: 56.06%); format: functional, cell-based; outline: as §4
[22] = Cell cycle arrest in human NTUB1 cells assessed as accumulation at S phase at 20 uM after 24 hrs using propidium iodide staining by flow cytometry analysis (reference value: 22.61%); format: functional, cell-based; outline: as §4
[23] = Cell cycle arrest in human NTUB1 cells assessed as accumulation at G2/M phase at 20 uM after 24 hrs using propidium iodide staining by flow cytometry analysis (reference value: 18.61%); format: functional, cell-based; outline: as §4
[24] = Cytotoxicity against human NTUB1 cells assessed as cell viability at 10 uM after 72 hrs by MTT assay relative to control; format: functional; details: NTUB1, 72 h, read-out: Activity; outline: as §1
[25] = Cytotoxicity against human NTUB1 cells assessed as cell viability at 20 uM after 72 hrs by MTT assay relative to control; format: functional; details: NTUB1, 72 h, read-out: Activity; outline: as §1
[26] = Cytotoxicity against human NTUB1 cells assessed as cell viability at 10 uM after 72 hrs by MTT assay relative to control in presence of 1 mM of NAC; format: functional
Outline: (§5)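 NTUB1 cells seeded at 1000/well, incubated overnight, then exposed 72 h to 1 mM NAC alone or to compound with NAC. MTT added for 3 h, formazan dissolved in DMSO, absorbance read at 540 nm. Viability expressed relative to untreated control; mean ± SD (n = 3) from one experiment in triplicate.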

[27] = Cytotoxicity against human NTUB1 cells assessed as cell viability at 20 uM after 72 hrs by MTT assay relative to control in presence of 1 mM of NAC; format: functional; outline: as §5
[28] = Cytotoxicity against human NTUB1 cells at >30 uM after 72 hrs by MTT assay; format: functional; outline: as §1
[29] = tested on: NTUB1; assay: Induction of ROS production in human NTUB1 cells using H2DCFDA staining at 1 mM after 24 hrs by flow cytometry analysis; format: functional, cell-based; outline: as §2
[30] = Cytotoxicity against human NTUB1 cells assessed as cell viability at 1 mM after 72 hrs by MTT assay relative to control; format: functional; details: NTUB1, 72 h, read-out: Activity; outline: as §5

**Q.** Which results are given for `O=C1c2ccccc2C(=O)c2c(O)cc(OCCCN3CCOCC3)cc21`?
**A.** EC50 [1]: 17.7 µM; EC50 [2]: 20.4 µM; Activity [3]: Active

**Q.** With `CCNCCCOc1cc(O)c2c(c1)C(=O)c1ccccc1C2=O` as the compound, how does the EC50 [1] read?
**A.** > 50 µM

**Q.** What about the EC50 [2] of the same compound?
**A.** > 50 µM

**Q.** What about the “inhibition (INH)” value [4] of the same compound?
**A.** 23.2%

**Q.** What about the “inhibition (INH)” value [5] of the same compound?
**A.** 19.2%

**Q.** Which results are given for `CCNCCCOc1ccc2c(c1)C(=O)c1ccccc1C2=O`?
**A.** EC50 [1]: 22.9 µM; EC50 [2]: 24.4 µM

**Q.** Which EC50 [1] does the source give for `CN(CCO)CCCOc1cc(O)c2c(c1)C(=O)c1ccccc1C2=O` here?
**A.** 8.89 µM

**Q.** And the EC50 [2]?
**A.** 12.3 µM

**Q.** Which results are given for `CCOC(=O)N1CCN(CCCOc2cc(O)c3c(c2)C(=O)c2ccccc2C3=O)CC1`?
**A.** inhibition (INH) [6]: 12.44%; EC50 [1]: > 30 µM; EC50 [2]: 50.9 µM; Activity [3]: Active

**Q.** For `O=C1c2ccccc2C(=O)c2c(O)cc(OCCCN3CCCC3)cc21`, which Activity [7] is on record?
**A.** inactive

**Q.** And the Activity [8]?
**A.** Active

**Q.** What about the Activity [9] of the same compound?
**A.** Active

**Q.** And the Activity [10]?
**A.** Active

**Q.** And the Activity [11]?
**A.** Active

**Q.** What about the Activity [12] of the same compound?
**A.** Active

**Q.** And the Activity [13]?
**A.** Active

**Q.** And the Activity [14]?
**A.** Active

**Q.** And the Activity [15]?
**A.** Non-toxic

**Q.** And the EC50 [1]?
**A.** 7.64 µM

**Q.** What about the EC50 [2] of the same compound?
**A.** 9.72 µM

**Q.** What about the Activity [3] of the same compound?
**A.** Active

**Q.** And the Activity [16]?
**A.** 2.47%

**Q.** What about the Activity [17] of the same compound?
**A.** 51.4%

**Q.** What about the Activity [18] of the same compound?
**A.** 25.3%

**Q.** What about the Activity [19] of the same compound?
**A.** 19.2%

**Q.** What about the Activity [20] of the same compound?
**A.** 4.69%

**Q.** And the Activity [21]?
**A.** 36.6%

**Q.** And the Activity [22]?
**A.** 21.9%

**Q.** And the Activity [23]?
**A.** 29.6%

**Q.** What about the viability at 10 µM [24] of the same compound?
**A.** 57%

**Q.** What about the viability at 20 µM [25] of the same compound?
**A.** 13.1%

**Q.** And the Activity [26]?
**A.** 57.4%

**Q.** And the Activity [27]?
**A.** 17.1%

**Q.** Which results are given for `CC(O)CNCCCOc1cc(O)c2c(c1)C(=O)c1ccccc1C2=O` (configuration not stated)?
**A.** EC50 [1]: 9.07 µM; EC50 [2]: 12 µM

**Q.** With `CN1CCN(CCCOc2cc(O)c3c(c2)C(=O)c2ccccc2C3=O)CC1` as the compound, how does the EC50 [1] read?
**A.** > 50 µM

**Q.** What about the “inhibition (INH)” value [28] of the same compound?
**A.** 15.54%

**Q.** What about the EC50 [2] of the same compound?
**A.** > 30 µM

**Q.** What about the “inhibition (INH)” value [5] of the same compound?
**A.** 44.36%

**Q.** Which results are given for `CCCNCCCOc1cc(O)c2c(c1)C(=O)c1ccccc1C2=O`?
**A.** EC50 [1]: 14 µM; EC50 [2]: 18.9 µM

**Q.** For `O=C1c2ccccc2C(=O)c2c(O)cc(OCCCNC3CCCCC3)cc21`, which EC50 [1] is on record?
**A.** 9.12 µM

**Q.** What about the EC50 [2] of the same compound?
**A.** 8.37 µM

**Q.** Which EC50 [1] does the source give for `O=C1c2ccccc2C(=O)c2c(O)cc(OCCCN3CCN(CCO)CC3)cc21` here?
**A.** > 50 µM

**Q.** And the EC50 [2]?
**A.** > 50 µM

**Q.** And the “inhibition (INH)” value [4]?
**A.** 18.75%

**Q.** What about the “inhibition (INH)” value [5] of the same compound?
**A.** 18.54%

**Q.** For `O=C1c2ccccc2C(=O)c2c(O)cc(OCCCN3CCCCC3)cc21`, which EC50 [1] is on record?
**A.** 28.5 µM

**Q.** What about the EC50 [2] of the same compound?
**A.** 32.6 µM

**Q.** For `CC(=O)N[C@@H](CS)C(=O)O` [ACETYLCYSTEINE], which Activity [29] is on record?
**A.** inactive

**Q.** And the viability at 1000 µM [30]?
**A.** 96.3%
